Results as given in ChEMBL document CHEMBL4266041, “Hydroxybiphenylamide GroEL/ES Inhibitors Are Potent Antibacterials against Planktonic and Biofilm Forms of Staphylococcus aureus” (J Med Chem, 2018).

What was measured:
[1] = target: T1, E. coli GroEL/ES (Escherichia coli, UniProt P0A6F5); test: Inhibition of Escherichia coli GroEL expressed in Escherichia coli DH5alpha/Escherichia coli GroES expressed in Escherichia coli BL21 (DE3) assessed as reduction in GroEL/GroES-mediated denatured MDH refolding after 20 to 40 mins by spectrometric analysis
How it was run: (§1)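 Uses E. coli GroEL/ES with a denatured MDH or rhodanese reporter. GroEL first forms a binary complex with the denatured reporter. Refolding is started by adding ATP and GroES, then reporter enzyme activity is read. DMSO is the negative control. IC50 values from replicate curves are log-averaged after ROUT outlier screening.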

[2] = target: T1, E. coli GroEL/ES; test: Inhibition of Escherichia coli GroEL expressed in Escherichia coli DH5alpha/Escherichia coli GroES expressed in Escherichia coli BL21 (DE3) assessed as reduction in GroEL/GroES-mediated denatured rhodanese refolding after 45 mins by spectrometric analysis; how it was run: as §1
[3] = system: Staphylococcus aureus; test: Antibacterial activity against Staphylococcus aureus ATCC 25923 after 6 to 8 hrs by bacterial proliferation assay; type: functional, organism-based
[4] = target: T2, Thiosulfate sulfurtransferase (Homo sapiens, UniProt Q16762); test: Inhibition of refolded rhodanese (unknown origin) preincubated with Escherichia coli GroEL/GroES for 60 mins in absence of compound followed by compound addition by spectrometric analysis
T2 sequence (Q16762 whole entry): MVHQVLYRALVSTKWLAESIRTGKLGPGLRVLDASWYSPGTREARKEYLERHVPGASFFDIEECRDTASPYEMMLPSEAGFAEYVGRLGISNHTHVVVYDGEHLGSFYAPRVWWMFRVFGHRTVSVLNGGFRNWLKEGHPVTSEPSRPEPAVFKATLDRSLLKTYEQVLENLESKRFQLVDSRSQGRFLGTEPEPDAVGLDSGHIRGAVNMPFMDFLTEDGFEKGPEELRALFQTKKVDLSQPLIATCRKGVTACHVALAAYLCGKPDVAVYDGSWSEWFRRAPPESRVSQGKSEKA

[5] = Inhibition of refolded MDH (unknown origin) preincubated with Escherichia coli GroEL/GroES for 45 mins in absence of compound followed by compound addition and measured for 20 to 35 mins by spectrometric analysis
[6] = system: Enterococcus faecium; test: Antibacterial activity against Enterococcus faecium ATCC 19434 after 24 hrs by bacterial proliferation assay; type: functional, organism-based; details: ATCC 19434, 24 h
[7] = system: Staphylococcus aureus; test: Antibacterial activity against methicillin-resistant Staphylococcus aureus ATCC BAA-44 after 6 to 8 hrs by bacterial proliferation assay; type: functional, organism-based; details: Staphylococcus aureus, ATCC BAA-44
[8] = system: Klebsiella pneumoniae; test: Antibacterial activity against Klebsiella pneumoniae ATCC 13883 after 6 to 8 hrs by bacterial proliferation assay; type: functional, organism-based
How it was run: (§2)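 Bacterial growth inhibition in liquid culture. The highest concentration tested was 100 µM. The mean was back-calculated from the average log value. Values above the top concentration were set 0.1 log unit higher.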

[9] = system: Acinetobacter baumannii; test: Antibacterial activity against Acinetobacter baumannii ATCC 19606 after 24 hrs by bacterial proliferation assay; type: functional, organism-based; details: ATCC 19606 = CIP 70.34 = JCM 6841, 24 h; how it was run: as §2
[10] = system: Pseudomonas aeruginosa; test: Antibacterial activity against Pseudomonas aeruginosa ATCC 10145 after 24 hrs by bacterial proliferation assay; type: functional, organism-based; details: ATCC 10145, 24 h; how it was run: as §2
[11] = system: Enterobacter cloacae; test: Antibacterial activity against Enterobacter cloacae subsp. cloacae ATCC 13047 after 24 hrs by bacterial proliferation assay; type: functional, organism-based; details: subsp. cloacae ATCC 13047, 24 h; how it was run: as §2
[12] = target: HSP60/HSP10 (Homo sapiens, UniProt P10809); test: Inhibition of human N-terminal octa-His-tagged HSP60 expressed in Escherichia coli Rosetta(DE3) pLysS/human HSP10 expressed in Escherichia coli Rosetta(DE3) assessed as reduction in HSP60/HSP10-mediated denatured MDH refolding after 40 to 60 mins by spectrometric analysis
How it was run: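 Human HSP60/10 refolding of denatured MDH, run the same way as the GroEL/ES-dMDH assay. A binary complex of chaperonin and denatured MDH is formed, and refolding is started with ATP and HSP10. MDH activity is the read-out. DMSO is the negative control. IC50 values from replicate curves are log-averaged after ROUT outlier screening.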

[13] = Cytotoxicity against human THLE3 cells assessed as reduction in cell viability after 48 hrs by Alamar Blue reporter assay; details: 48 h
[14] = system: HEK293; test: Cytotoxicity against HEK293 cells assessed as reduction in cell viability after 48 hrs by Alamar Blue reporter assay; details: human, hek293, 48 h

Sequence of HSP60/HSP10 (P10809 whole entry): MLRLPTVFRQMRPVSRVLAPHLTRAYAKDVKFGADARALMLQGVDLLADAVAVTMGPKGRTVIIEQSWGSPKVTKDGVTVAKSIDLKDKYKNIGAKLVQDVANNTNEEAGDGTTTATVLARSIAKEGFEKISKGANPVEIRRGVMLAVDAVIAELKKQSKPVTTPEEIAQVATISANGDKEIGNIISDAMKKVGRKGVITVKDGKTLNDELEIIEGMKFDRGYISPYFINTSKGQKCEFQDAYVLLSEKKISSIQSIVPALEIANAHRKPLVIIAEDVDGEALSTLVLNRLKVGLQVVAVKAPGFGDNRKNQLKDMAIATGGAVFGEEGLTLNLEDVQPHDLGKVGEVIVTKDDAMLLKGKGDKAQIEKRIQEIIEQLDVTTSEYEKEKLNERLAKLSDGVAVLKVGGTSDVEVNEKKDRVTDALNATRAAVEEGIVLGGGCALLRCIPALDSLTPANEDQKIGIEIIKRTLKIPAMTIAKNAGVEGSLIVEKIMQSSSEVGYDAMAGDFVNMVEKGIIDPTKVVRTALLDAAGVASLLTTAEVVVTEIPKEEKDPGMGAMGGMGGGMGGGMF
Sequence of HSP60/HSP10 (P61604 whole entry, further chain): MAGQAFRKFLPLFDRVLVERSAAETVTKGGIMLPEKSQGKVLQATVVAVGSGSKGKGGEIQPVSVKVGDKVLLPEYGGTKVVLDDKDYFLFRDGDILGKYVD
T1 sequence (P0A6F5 whole entry, looked up): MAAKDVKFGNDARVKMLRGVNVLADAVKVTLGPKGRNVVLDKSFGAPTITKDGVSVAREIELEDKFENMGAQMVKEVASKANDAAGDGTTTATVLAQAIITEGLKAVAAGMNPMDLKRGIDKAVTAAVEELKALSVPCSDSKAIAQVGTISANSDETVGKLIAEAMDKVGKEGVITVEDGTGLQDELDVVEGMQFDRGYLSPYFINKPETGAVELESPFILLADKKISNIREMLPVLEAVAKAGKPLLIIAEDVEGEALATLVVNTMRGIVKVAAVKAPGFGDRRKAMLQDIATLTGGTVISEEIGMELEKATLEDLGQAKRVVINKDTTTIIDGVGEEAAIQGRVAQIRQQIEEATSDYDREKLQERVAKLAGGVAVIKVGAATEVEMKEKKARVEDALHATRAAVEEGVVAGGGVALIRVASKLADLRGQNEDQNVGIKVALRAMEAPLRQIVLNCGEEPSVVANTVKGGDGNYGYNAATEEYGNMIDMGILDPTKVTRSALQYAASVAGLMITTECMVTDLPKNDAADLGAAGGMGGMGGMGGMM

Row | SMILES | IC50 [1] [µM] | IC50 [2] [µM] | EC50 [3] [µM] | IC50 [4] [µM] | IC50 [5] [µM] | EC50 [6] [µM] | EC50 [7] [µM] | EC50 [8] [µM] | EC50 [9] [µM] | EC50 [10] [µM] | EC50 [11] [µM] | IC50 [12] [µM] | CC50 [13] [µM] | CC50 [14] [µM]
1 | O=C(Nc1ccc(Sc2nc3ccccc3s2)cc1)c1cc(Br)ccc1O | 38 | 30 | 0.12 | > 100 | > 63 | 19 | 0.14 | > 100 | > 100 | > 100 | > 100 | > 100 | 12 | 42
2 | COc1ccccc1C(=O)Nc1ccc(Sc2nc3ccccc3s2)c(Cl)c1 | > 100 | > 100 | > 100 | > 100 | > 63 | > 100 | > 100 | > 100 | > 100 | > 100 | > 100 | > 100 | > 100 | > 100
3 | COc1ccccc1C(=O)Nc1ccccc1 | > 100 | > 100 | > 100 | > 100 | > 63 | > 100 | > 100 | > 100 | > 100 | > 100 | > 100 | > 100 | > 100 | > 100
4 | O=C(Nc1ccc(Sc2nc3ccccc3s2)cc1)c1cccc(Br)c1 | > 100 | > 100 | > 100 | > 100 | > 63 | > 100 | > 100 | > 100 | > 100 | > 100 | > 100 | > 100 | 82 | 74
5 | O=C(Nc1ccc(Sc2nc3ccccc3s2)c(Cl)c1)c1cc(Br)ccc1O | 37 | 11 | 0.12 | > 100 | > 63 | 15 | 0.17 | > 100 | > 100 | > 100 | > 100 | > 100 | 14 | 45
6 | O=C(Nc1ccccc1)c1cc(Br)cc(Br)c1 | > 100 | > 100 | > 100 | > 100 | > 63 | > 100 | > 100 | > 100 | > 100 | > 100 | > 100 | > 100 | > 100 | > 100
7 | O=C(Nc1ccccc1)c1cccc(Br)c1 | > 100 | > 100 | > 100 | > 100 | > 63 | > 100 | > 100 | > 100 | > 100 | > 100 | > 100 | > 100 | > 100 | > 100
8 | O=C(Nc1ccc(Sc2nc3ccccc3s2)cc1)c1cc(Br)cc(Br)c1 | > 100 | > 100 | > 100 | > 100 | > 63 | > 100 | > 100 | > 100 | > 100 | > 100 | > 100 | > 100 | > 100 | > 100
9 | COc1c(Br)cc(Br)cc1C(=O)Nc1ccccc1 | > 100 | > 100 | > 100 | > 100 | > 63 | > 100 | > 100 | > 100 | > 100 | > 100 | > 100 | > 100 | > 100 | > 100
10 | O=C(Nc1ccc(Sc2nc3ccccc3s2)cc1)c1ccccc1 | > 100 | > 100 | > 100 | > 100 | > 63 | > 100 | > 100 | > 100 | > 100 | > 100 | > 100 | > 100 | > 100 | > 100
11 | O=C(Nc1ccc(Sc2nc3ccccc3s2)cc1)c1cccc(Br)c1O | 33 | 14 | 0.76 | > 100 | > 63 | 11 | 1.1 | > 100 | 12 | > 100 | > 100 |  | 36 | 71
12 | CO[C@H]1/C=C/O[C@@]2(C)Oc3c(C)c(O)c4c(O)c(c(/C=N/N5CCN(C)CC5)c(O)c4c3C2=O)NC(=O)/C(C)=C\C=C\[C@H](C)[C@H](O)[C@@H](C)[C@@H](O)[C@@H](C)[C@H](OC(C)=O)[C@@H]1C [RIFAMPIN] | > 100 | > 100 | < 0.05 | > 100 | > 63 | 0.13 | 0.23 | 11 | 1.3 | 7.8 | 8.8 | > 100 |  | 
13 | COc1ccccc1C(=O)Nc1cccc(Cl)c1 | > 100 | > 100 | > 100 | > 100 | > 63 | > 100 | > 100 | > 100 | > 100 | > 100 | > 100 | > 100 | > 100 | > 100
14 | COc1c(Br)cc(Br)cc1C(=O)Nc1cccc(Cl)c1 | > 100 | > 100 | 46 | > 100 | > 63 | > 100 | > 100 | > 100 | > 100 | > 100 | > 100 | > 100 | > 100 | > 100
15 | O=C(Nc1ccc(Sc2nc3ccccc3s2)c(Cl)c1)c1cccc(Br)c1 | > 100 | > 100 | > 100 | > 100 | > 63 | > 100 | > 100 | > 100 | > 100 | > 100 | > 100 | > 100 | 88 | > 100
16 | O=C(Nc1cccc(Cl)c1)c1cccc(Br)c1O | > 100 | > 100 | 1.3 | > 100 | > 63 | > 100 | 2 | > 100 | > 100 | > 100 | > 100 | > 100 | 16 | 32
17 | COc1c(Br)cc(Br)cc1C(=O)Nc1ccc(Sc2nc3ccccc3s2)c(Cl)c1 | > 100 | > 100 | > 100 | > 100 | > 63 | > 100 | > 100 | > 100 | > 100 | > 100 | > 100 | > 100 | > 100 | > 100
18 | O=C(Nc1ccc(Sc2nc3ccccc3s2)c(Cl)c1)c1ccccc1O | 42 | 63 | 0.31 | > 100 | > 63 | 64 | 0.45 | > 100 | > 100 | > 100 | > 100 | > 100 | 34 | 
